From ChEMBL document CHEMBL1149831, “Synthesis of 2-aryl-4-(benzimidazol-2-yl)-1,2-dihydro[1,2,4]triazino-[4,5-a]benzimidazol-1-one derivatives with preferential cytotoxicity against carcinoma cell lines” (Eur J Med Chem, 2008)

Legend:
Type in all cases: functional, cell-based
[1] = test system: A549; assay: Cytotoxicity against human A549 cells after 72 hrs by MTT assay; conditions: A549, 72 h
Outline: (§1)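 Cells grown in DMEM/RPMI 1640 with 5 g/L glucose, 2 mM glutamine, penicillin/streptomycin, 10% fetal calf serum and NaHCO3. Seeded in 96-well plates and left 24 h at 37 °C, 5% CO2 before compound addition. Exposure then ran 72 h, each concentration in duplicate. MTT added for 1-4 h and formazan dissolved overnight in 10% aq. SDS (pH 5.5). OD read at 540 nm, with IC50 taken from dose-response curves.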

[2] = test system: CCRF-CEM; assay: Cytotoxicity against human CEM-DNR bulk cells after 72 hrs by MTT assay; outline: as §1
[3] = test system: K562; assay: Cytotoxicity against human K562 cells after 72 hrs by MTT assay; conditions: K562, 72 h; outline: as §1
[4] = test system: HCT-116; assay: Cytotoxicity against human HCT116 cells expressing wild type p53 after 72 hrs by MTT assay; conditions: HCT-116, 72 h; outline: as §1
[5] = test system: U-118-MG; assay: Cytotoxicity against human U118Mg cells after 72 hrs by MTT assay; outline: as §1
[6] = test system: K562; assay: Cytotoxicity against human K562-Tax cells after 72 hrs by MTT assay; conditions: K562, 72 h; outline: as §1
[7] = test system: HT-29; assay: Cytotoxicity against human HT29 cells after 72 hrs by MTT assay; conditions: HT-29, 72 h; outline: as §1
[8] = test system: PC-3; assay: Cytotoxicity against human PC3 cells after 72 hrs by MTT assay; conditions: PC-3, 72 h; outline: as §1
[9] = test system: HCT-116; assay: Cytotoxicity against human HCT116 cells expressing mutant p53 after 72 hrs by MTT assay; conditions: HCT-116, 72 h; outline: as §1
[10] = test system: CCRF-CEM; assay: Cytotoxicity against human CEM cells after 72 hrs by MTT assay; outline: as §1
[11] = test system: MCF7; assay: Cytotoxicity against human MCF7 cells after 72 hrs by MTT assay; conditions: MCF7, 72 h; outline: as §1

SMILES | IC50 [1] | IC50 [2] | IC50 [3] | IC50 [4] | IC50 [5] | IC50 [6] | IC50 [7] | IC50 [8] | IC50 [9] | IC50 [10] | IC50 [11]
Clc1ccc(NN=C(c2nc3ccccc3[nH]2)c2nc3ccccc3[nH]2)cc1 | 2.8 µM | 112 µM | 200 µM | 201 µM | 250 µM | 159 µM | 114 µM | 250 µM | 16.8 µM | 42.5 µM | 140 µM
O=c1n(-c2ccc(Cl)cc2)nc(-c2nc3ccccc3[nH]2)c2nc3ccccc3n12 | 1.2 µM | 51.2 µM | 134 µM | 73.9 µM | 247 µM | 167 µM | 88.6 µM | 242 µM | 2.3 µM | 83.6 µM | 140 µM
COc1ccc(-n2nc(-c3nc4ccccc4[nH]3)c3nc4ccccc4n3c2=O)cc1 | 8.7 µM | 35.4 µM | 8.7 µM | 6.9 µM | 10 µM | 7.5 µM | 6 µM | 24.6 µM | 3.6 µM | 3.5 µM | 10.7 µM
O=[N+]([O-])c1ccc(NN=C(c2nc3ccccc3[nH]2)c2nc3ccccc3[nH]2)cc1 | 0.7 µM | 140 µM | 190 µM | 11.7 µM | 250 µM | 101 µM | 17.7 µM | 218 µM | 4.7 µM | 58.4 µM | 94.8 µM
CCOC(=O)n1c(-c2nn(-c3ccc([N+](=O)[O-])cc3)c(=O)n3c2nc2ccccc23)nc2ccccc21 | 4.4 µM | 224 µM | 166 µM | 70.7 µM | 6.2 µM | 196 µM | 21.9 µM | 125 µM | 5.4 µM | 155 µM | 144 µM
O=c1n(-c2ccc([N+](=O)[O-])cc2)nc(-c2nc3ccccc3[nH]2)c2nc3ccccc3n12 | 2.2 µM | 190 µM | 210 µM | 250 µM | 250 µM | 250 µM | 248 µM | 250 µM | 250 µM | 103 µM | 250 µM
Cc1ccc(NN=C(c2nc3ccccc3[nH]2)c2nc3ccccc3[nH]2)cc1 | 0.6 µM | 87.6 µM | 160 µM | 195 µM | 250 µM | 239 µM | 95.9 µM | 250 µM | 10.5 µM | 26.5 µM | 95.8 µM
COc1ccc(NN=C(c2nc3ccccc3[nH]2)c2nc3ccccc3[nH]2)cc1 | 0.5 µM | 96.7 µM | 116 µM | 35.7 µM | 250 µM | 235 µM | 114 µM | 250 µM | 66.5 µM | 10.9 µM | 215 µM
CCOC(=O)n1c(-c2nn(-c3ccc(C)cc3)c(=O)n3c2nc2ccccc23)nc2ccccc21 | 71 µM | 29.6 µM | 140 µM | 46.3 µM | 147 µM | 53.7 µM | 96.2 µM | 165 µM | 44.4 µM | 25.5 µM | 134 µM
c1ccc(NN=C(c2nc3ccccc3[nH]2)c2nc3ccccc3[nH]2)cc1 | 3.8 µM | 27.9 µM | 114 µM | 162 µM | 160 µM | 144 µM | 81.9 µM | 248 µM | 17.6 µM | 13 µM | 83.2 µM
O=c1n(-c2ccccc2)nc(-c2nc3ccccc3[nH]2)c2nc3ccccc3n12 | 11.5 µM | 45.6 µM | 23.5 µM | 38.1 µM | 12 µM | 42.7 µM | 8 µM | 13.6 µM | 8.6 µM | 12.2 µM | 74.8 µM
CCOC(=O)n1c(-c2nn(-c3ccc(Cl)cc3)c(=O)n3c2nc2ccccc23)nc2ccccc21 | 4 µM | 111 µM | 14.1 µM | 7.7 µM | 12.4 µM | 7.9 µM | 29.7 µM | 150 µM | 6.4 µM | 31.8 µM | 21.3 µM
Cc1ccc(-n2nc(-c3nc4ccccc4[nH]3)c3nc4ccccc4n3c2=O)cc1 | 14.7 µM | 61.2 µM | 18.3 µM | 7.8 µM | 17.9 µM | 20.9 µM | 15.2 µM | 40.8 µM | 7.6 µM | 18.5 µM | 34.1 µM
CCOC(=O)n1c(-c2nn(-c3ccccc3)c(=O)n3c2nc2ccccc23)nc2ccccc21 | 18 µM | 18.4 µM | 69.4 µM | 11.4 µM | 17.7 µM | 42.2 µM | 15.2 µM | 37.5 µM | 10.8 µM | 58.6 µM | 35.1 µM
CCOC(=O)n1c(-c2nn(-c3ccc(OC)cc3)c(=O)n3c2nc2ccccc23)nc2ccccc21 | 44.4 µM | 111 µM | 14 µM | 42.8 µM | 54.3 µM | 7.8 µM | 38.7 µM | 145 µM | 46.3 µM | 31.8 µM | 51.6 µM
